# DNMT1 block: human DNMT1 methyltransferase inhibitors, primary screen, biochemical, molecular beacon, fluorescence, HinP1I cleavage, uHTS. inhibition (reported as % activation of signal), % at 10 µM. DNA (cytosine-5)-methyltransferase 1 (Homo sapiens), P26358. 360,000 tested, 0.83% active
# NSD2 HMT inh: NSD2 histone methyltransferase inhibitors, primary screen, biochemical, AlphaScreen, single concentration, set 2. Histone-lysine N-methyltransferase NSD2 (Homo sapiens), O96028. NSD2 peptide methylation, 120 min. inhibition, % at 12.5 µM. 310,000 tested, 0.54% active. AID 743445, 2014
# NS3 helicase inh: inhibitors of HCV NS3 helicase, primary screen, biochemical, Cy5 molecular beacon fluorescence; Hepatitis C virus NS3 helicase; NS3 helicase DNA unwinding; inhibition, % at 10.9 µM; 290,000 tested, 0.56% active;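 active means inhibition above the mean of all tested compounds plus 3 SD, set per campaign, cut at about 35% in these data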;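 further: 0% = DMSO wells and 100% = thioflavine S control wells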
#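 Control set: DMSO versus 110 µM thioflavine S; Material: NS3 helicase fragment of HCV; Measured by: Cy5 fluorescence at 0 and 60 min, beacon hairpin quenching; Read-out basis: percent inhibition from t60/t0 fluorescence ratio; Times: reaction time 60 min, 25 °C; Repeats: single replicate; Compound dosing: single dose, 10.9 µM nominal final, DMSO 0.8% final.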
# CASP6 VEID inh: human caspase-6 inhibitors, primary screen, biochemical, VEID-R110 fluorescence, single point, set 2 | 350,000 tested, 0.53% active | AID 686996, 2013 | inhibition, % at 12.5 µM | purified caspase-6, Z-VEID-R110 cleavage fluorescence;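 active means mean inhibition across replicates at least about 35%, with every replicate also reaching that limit, limit read from the data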;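 further: 0% = median of neutral control wells and 100% = no fluorescence left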
# Target sequence (P55212 24-179 limits assumed): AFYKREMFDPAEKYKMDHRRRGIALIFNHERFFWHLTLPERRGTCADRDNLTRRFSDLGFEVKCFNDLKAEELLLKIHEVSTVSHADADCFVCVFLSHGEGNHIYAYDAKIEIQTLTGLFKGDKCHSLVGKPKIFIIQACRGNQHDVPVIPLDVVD
# Target sequence (P55212 194-293 limits assumed): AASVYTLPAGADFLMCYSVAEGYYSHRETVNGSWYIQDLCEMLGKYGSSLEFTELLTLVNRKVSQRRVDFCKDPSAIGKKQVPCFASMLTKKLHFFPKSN
# NS3 helicase cf: HCV NS3 helicase inhibitors, retest, confirmation, biochemical, Cy5 molecular beacon fluorescence, triplicate; shares compounds with NS3 helicase inh; NS3 helicase DNA unwinding; inhibition, % at 10.9 µM; 1,600 tested, 31% active;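 active means inhibition above the mean of all tested compounds plus 3 SD, cutoff set per campaign, cut at about 36% in these data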
# FID counter trip: compounds displacing fluorescent DNA intercalator, artefact control for HCV NS3 helicase inhibitor project, biochemical, FID fluorescence, triplicate. shares compounds with NS3 helicase inh. inhibition, % at 7.9 µM. DNA fluorescent intercalator displacement. 1,600 tested, 4% active. AID 1945, 2009; in the data active means inhibition above about 37%;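 further: 0% = vehicle and 100% = reference compound; higher means more displacement of ethidium bromide from the DNA hairpin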
# * hit, by the source's call; · = not tested or not shown. An excerpt weighted towards active compounds, which were near 1.5% of everything screened. Unless noted, no stated cut-off is given here; in the data, active means inhibition above about 50%; inactive means the rest.
SMILES,DNMT1 block,NSD2 HMT inh,NS3 helicase inh,CASP6 VEID inh,NS3 helicase cf,FID counter trip
CC(C)Cn1c(SCC(=O)c2ccc(Cl)s2)nnc1-c1ccco1,-5,1,39*,·,-24,-28
C[C@H](CO)N1C[C@H](C)[C@H](CN(C)Cc2ccc(C(=O)O)cc2)OCCCC[C@H](C)Oc2ccc(NS(=O)(=O)c3cccs3)cc2C1=O,·,·,·,-1,·,·
O=C1/C(=C\c2ccco2)SC(=S)N1C1CCCCC1,·,·,39*,·,51*,18
COCCNC(=O)[C@@H]1[C@@H](CO)[C@@H]2Cn3c(ccc(C4=CCCCC4)c3=O)[C@H]1N2C(=O)C1CCC1,·,·,·,-3,·,·
CCn1c(CNC(=O)c2cccc(C)c2)nnc1SCC(=O)NC1CCCCC1C (stereo not drawn),-1,0,65*,·,-5,-27
O=C(NCC1CC1)[C@H]1N[C@H]2c3ccc(C4=CCCCC4)c(=O)n3C[C@H]2[C@@H]1CO,·,·,·,-1,·,·
O=C(O)/C(=C\c1ccc(Br)cc1)c1ccc(S(=O)(=O)N2CCCCC2)s1,15,7,16,34,·,·
Oc1c(Br)cc(Br)cc1/C=N/Nc1ccc(Cl)nn1,0,0,41*,0,-21,6
O=C(Cc1ccccc1)NCCN1CCCC1,-2,-7,7,-5,·,·
CCn1c(=N)c(S(=O)(=O)c2ccc(Cl)cc2)cc2c(=O)n3ccccc3nc21,·,·,3,·,·,·
Oc1c(CN2CCCCC2)ccc2cccnc12,-8,·,·,69*,·,·
CCCNC(=O)N[C@H]1CC[C@@H](CC(=O)NC2CCCCC2)O[C@@H]1CO,·,·,·,0,·,·
O=C(NNC(=S)NC1CCCCC1)c1sc2ccccc2c1Cl,-7,6,48*,-2,46*,-18
CC1CCN(CCCNC(=O)COc2cc(=O)n(C)c3ccccc23)CC1,0,-2,8,78*,·,·
Cc1nc([N+](=O)[O-])cn1CC(O)c1ccc(-c2ccccc2)cc1 (stereo not drawn),3,0,45*,-5,-6,0
O=C1/C(=C\c2cccc(O)c2)SC(=S)N1Cc1ccccc1,-12,-1,26,-2,·,·
Cc1cc(Cc2ccc(N)c(C)c2)ccc1N,-3,-1,-7,-1,·,·
C[C@@H]1CN([C@@H](C)CO)C(=O)c2cc(-c3ccc(F)cc3)cnc2O[C@H]1CN(C)CC1CCCCC1,·,·,·,0,·,·
O=C1CC(c2ccc(Cl)cc2)CC(=O)C1CS(=O)(=O)c1ccccc1 (stereo not drawn),-2,-2,36*,7,70*,-14
CCCCNC(=O)c1ccc2nc(-c3ccco3)c(-c3ccco3)nc2c1,81*,·,20,72*,·,·
Cc1noc(C)c1NC(=O)N(C)C[C@@H]1Oc2ccc(NC(=O)NC(C)C)cc2CC(=O)N([C@@H](C)CO)C[C@@H]1C,·,·,·,-1,·,·
CC(C)NC(=O)Nc1ccc2c(c1)C(=O)N([C@H](C)CO)C[C@H](C)[C@@H](CN(C)C(=O)CCCN(C)C)OCCCC[C@H](C)O2,·,·,·,0,·,·
O=C(Nc1cccc(O)c1)c1cc(-c2ccco2)on1,-10,-4,-2,·,·,·
O=C(NC1CC1)c1cc(-c2ccco2)nc2ccccc12,90*,4,41*,·,34,6
CC(C)(C)c1ccc2c(c1)OC(C(=O)N/N=C/c1ccc([N+](=O)[O-])o1)CO2 (stereo not drawn),1,1,51*,0,-17,2
Cc1ccc(/C=C/C(=O)Nc2ncc(C)s2)o1,9,7,50*,11,-9,8

# Screening data as filed in PubChem.
